Laboratory results: ChEMBL document CHEMBL4706750, “Design and Catalyzed Activation of Mycophenolic Acid Prodrugs” (ACS Med Chem Lett, 2021)
Calls of active or inactive are those of the source. The rule behind the calls is not given here.

Key:
[1] = molecular target: Inosine-5'-monophosphate dehydrogenase 2 (Homo sapiens) (UniProt P12268); assay: Inhibition of IMPDH2 (unknown origin) assessed by conversion of NAD+ to NADH preincubated for 30 mins followed by addition of inosine-5'- monophosphate substrate and NAD at 10 uM measured by plate reader method
Chain of Inosine-5'-monophosphate dehydrogenase 2 (Homo sapiens) (P12268 2-514 limits assumed): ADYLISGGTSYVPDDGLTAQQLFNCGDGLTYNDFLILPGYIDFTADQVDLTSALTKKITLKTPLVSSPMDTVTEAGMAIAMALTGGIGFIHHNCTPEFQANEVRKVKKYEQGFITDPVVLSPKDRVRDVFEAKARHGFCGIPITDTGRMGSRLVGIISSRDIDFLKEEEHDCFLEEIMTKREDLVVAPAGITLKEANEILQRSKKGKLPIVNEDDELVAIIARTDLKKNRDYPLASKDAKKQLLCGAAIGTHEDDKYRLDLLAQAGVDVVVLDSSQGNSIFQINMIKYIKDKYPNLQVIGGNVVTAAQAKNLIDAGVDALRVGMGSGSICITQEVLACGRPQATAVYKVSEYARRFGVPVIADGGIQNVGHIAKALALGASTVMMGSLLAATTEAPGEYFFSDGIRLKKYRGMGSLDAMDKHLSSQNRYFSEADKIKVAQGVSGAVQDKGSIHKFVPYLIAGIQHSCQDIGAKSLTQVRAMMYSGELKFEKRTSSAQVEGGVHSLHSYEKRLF
In short: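 IMPDH2 enzyme exposed to test compounds, then stimulated with inosine-5′-monophosphate and NAD+. NADH formation followed by absorbance at 340 nm. Single test concentration of 10 μM.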

[2] = Toxicity in human hepatocytes assessed by dehydrogenase activity measured after 48 hrs by CCK-8 assay; format: cell-based, Hepatocyte
In short: (§1)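 Cells cultured with compound for 48 h, then dehydrogenase activity read by colorimetric CCK-8 assay. EC50 derived from the concentration series. Cells were primary human hepatocytes or the MIN6 pancreatic β-cell line, as the line states.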

[3] = Toxicity in mouse MIN6 cells assessed by dehydrogenase activity measured after 48 hrs by CCK-8 assay; format: cell-based; in short: as §1
[4] = Stability of compound in PBS at pH 7.4 and 37 degree C measured by HPLC method; format: physicochemical; conditions: buffer
In short: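 Compound incubated at 37 °C in PBS (pH 7.4, 5% DMSO) with no catalyst. Remaining compound followed over time.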

[5] = Prodrug conversion in PBS buffer assessed as mycophenolic acid formation in presence of nitroreductase and NADH.; format: ADME
In short: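 Prodrug incubated at 37 °C in PBS (pH 7.4, 5% DMSO) with nitroreductase conjugated to 30 μm amino-terminated polystyrene beads by reductive amination, plus NADH. Release of mycophenolic acid followed over time.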

Row | SMILES | inhibition [1] | Stabilty [4] | Drug metabolism [5] | EC50 at 48 h [2] [µM] | EC50 at 48 h [3] [µM]
1 | COc1c(C)c2c(c(OCc3ccc([N+](=O)[O-])cc3)c1C/C=C(\C)CCC(=O)OCc1ccc([N+](=O)[O-])cc1)C(=O)OC2 | inactive | – | – | 8.3 | –
2 | COc1c(C)c2c(c(OCc3ccc([N+](=O)[O-])cc3)c1C/C=C(\C)CCC(=O)O)C(=O)OC2 | inactive | Stable | Metabolite_Detected | 14.4 | 24

The next lines start with results.

Row | inhibition [1] | Stabilty [4] | Drug metabolism [5] | SMILES | EC50 at 48 h [2] [µM] | EC50 at 48 h [3] [µM]
3 | inactive | – | – | C#CCOC(=O)CC/C(C)=C/Cc1c(OC)c(C)c2c(c1OCC#C)C(=O)OC2 | 6.7 | –
4 | Active | – | – | COc1c(C)c2c(c(O)c1C/C=C(\C)CCC(=O)O)C(=O)OC2 [MYCOPHENOLIC ACID] | 5.9 | 0.6
5 | inactive | Stable | – | C#CCOc1c(C/C=C(\C)CCC(=O)O)c(OC)c(C)c2c1C(=O)OC2 | 20.1 | –
